pIC50: −log10 of the molar value. Calls of active or inactive are those of the source. The calls are words filed in the database; no cut-off is given here.
How the values were obtained:
[1] = Cytotoxicity against human HL60 cells after 48 hrs by MTT assay; type: functional, cell-based; conditions: HL-60, 48 h
How it was run: (§1)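 Cells seeded 1 × 10^4 per well and incubated overnight, then given compound at 0–50 µM for 48 h. MTT added (20 µL of 5 mg/mL stock) for 4 h at 37 °C; formazan dissolved in DMSO, absorbance read at 570 nm. Triplicates; IC50 from mean OD versus concentration curves.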

[2] = test system: HeLa; assay: Cytotoxicity against human HeLa cells after 48 hrs by MTT assay; type: functional, cell-based; how it was run: as §1
[3] = test system: K562; assay: Cytotoxicity against human K562 cells after 48 hrs by MTT assay; type: functional, cell-based; conditions: K562, 48 h; how it was run: as §1
[4] = test system: A549; assay: Cytotoxicity against human A549 cells after 48 hrs by MTT assay; type: functional, cell-based; conditions: A549, 48 h; how it was run: as §1
[5] = biological target: T1, DNA topoisomerase 1 (Homo sapiens) (UniProt P11387); assay: Inhibition of Topo 1 (unknown origin)-mediated relaxation of supercoiled pBR322 plasmid at 25 uM after 30 mins by agarose gel electrophoresis
T1 sequence (whole entry): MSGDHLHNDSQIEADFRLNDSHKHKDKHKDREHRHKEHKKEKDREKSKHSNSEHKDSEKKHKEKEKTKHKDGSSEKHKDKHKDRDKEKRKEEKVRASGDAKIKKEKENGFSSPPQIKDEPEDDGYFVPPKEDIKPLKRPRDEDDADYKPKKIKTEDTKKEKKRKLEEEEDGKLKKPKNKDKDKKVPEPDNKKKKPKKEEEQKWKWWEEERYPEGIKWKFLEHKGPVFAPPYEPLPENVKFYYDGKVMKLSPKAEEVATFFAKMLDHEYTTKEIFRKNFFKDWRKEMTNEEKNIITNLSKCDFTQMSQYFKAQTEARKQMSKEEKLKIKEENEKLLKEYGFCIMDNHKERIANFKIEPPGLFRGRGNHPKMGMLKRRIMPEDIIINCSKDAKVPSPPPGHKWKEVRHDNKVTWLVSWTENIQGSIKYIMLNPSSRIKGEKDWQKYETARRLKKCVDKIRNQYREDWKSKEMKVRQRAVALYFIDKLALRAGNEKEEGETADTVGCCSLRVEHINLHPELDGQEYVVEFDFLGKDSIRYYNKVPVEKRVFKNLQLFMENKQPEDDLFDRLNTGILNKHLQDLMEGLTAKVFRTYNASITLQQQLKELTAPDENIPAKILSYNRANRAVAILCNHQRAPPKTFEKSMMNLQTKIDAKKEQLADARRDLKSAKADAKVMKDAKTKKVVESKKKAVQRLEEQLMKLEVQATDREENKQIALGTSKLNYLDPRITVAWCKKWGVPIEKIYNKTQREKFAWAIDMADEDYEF
How it was run: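 Topo I with supercoiled pBR322 and compound, 30 min at 37 °C. Stopped with SDS/bromophenol blue/glycerol dye; run on 1% agarose gel in TAE for 1 h and stained with Gel Red.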

[6] = biological target: DNA topoisomerase 2-alpha (Homo sapiens) (UniProt P11388); assay: Inhibition of human Topo 2-mediated relaxation of supercoiled pBR322 plasmid at 25 uM after 30 mins by agarose gel electrophoresis
[7] = biological target: DNA topoisomerase 2-alpha (Homo sapiens) (UniProt P11388); assay: Inhibition of human Topo 2 ATPase domain expressed in yeast BCY123 strain at 25 uM after 1 hr by nonisotopic malachite green assay
How it was run: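 Human Topo II ATPase domain overexpressed in yeast BCY123 and purified. Assay buffer: 100 mM Tris-HCl pH 7.4, 20 mM KCl, 6 mM MgCl2. Reaction of 25 µL with compound, started with 1 mM ATP, 1 h at 37 °C. Phosphate detected with malachite green at OD620. No-enzyme background set as 100% inhibition and enzyme-only as 0%.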

[8] = biological target: DNA topoisomerase 2-alpha (Homo sapiens) (UniProt P11388); assay: Inhibition of human Topo 2-mediated relaxation of supercoiled pBR322 plasmid at 25 to 50 uM after 30 mins by agarose gel electrophoresis

DNA topoisomerase 2-alpha (Homo sapiens), sequence (P11388 whole entry, the tested form may be a part): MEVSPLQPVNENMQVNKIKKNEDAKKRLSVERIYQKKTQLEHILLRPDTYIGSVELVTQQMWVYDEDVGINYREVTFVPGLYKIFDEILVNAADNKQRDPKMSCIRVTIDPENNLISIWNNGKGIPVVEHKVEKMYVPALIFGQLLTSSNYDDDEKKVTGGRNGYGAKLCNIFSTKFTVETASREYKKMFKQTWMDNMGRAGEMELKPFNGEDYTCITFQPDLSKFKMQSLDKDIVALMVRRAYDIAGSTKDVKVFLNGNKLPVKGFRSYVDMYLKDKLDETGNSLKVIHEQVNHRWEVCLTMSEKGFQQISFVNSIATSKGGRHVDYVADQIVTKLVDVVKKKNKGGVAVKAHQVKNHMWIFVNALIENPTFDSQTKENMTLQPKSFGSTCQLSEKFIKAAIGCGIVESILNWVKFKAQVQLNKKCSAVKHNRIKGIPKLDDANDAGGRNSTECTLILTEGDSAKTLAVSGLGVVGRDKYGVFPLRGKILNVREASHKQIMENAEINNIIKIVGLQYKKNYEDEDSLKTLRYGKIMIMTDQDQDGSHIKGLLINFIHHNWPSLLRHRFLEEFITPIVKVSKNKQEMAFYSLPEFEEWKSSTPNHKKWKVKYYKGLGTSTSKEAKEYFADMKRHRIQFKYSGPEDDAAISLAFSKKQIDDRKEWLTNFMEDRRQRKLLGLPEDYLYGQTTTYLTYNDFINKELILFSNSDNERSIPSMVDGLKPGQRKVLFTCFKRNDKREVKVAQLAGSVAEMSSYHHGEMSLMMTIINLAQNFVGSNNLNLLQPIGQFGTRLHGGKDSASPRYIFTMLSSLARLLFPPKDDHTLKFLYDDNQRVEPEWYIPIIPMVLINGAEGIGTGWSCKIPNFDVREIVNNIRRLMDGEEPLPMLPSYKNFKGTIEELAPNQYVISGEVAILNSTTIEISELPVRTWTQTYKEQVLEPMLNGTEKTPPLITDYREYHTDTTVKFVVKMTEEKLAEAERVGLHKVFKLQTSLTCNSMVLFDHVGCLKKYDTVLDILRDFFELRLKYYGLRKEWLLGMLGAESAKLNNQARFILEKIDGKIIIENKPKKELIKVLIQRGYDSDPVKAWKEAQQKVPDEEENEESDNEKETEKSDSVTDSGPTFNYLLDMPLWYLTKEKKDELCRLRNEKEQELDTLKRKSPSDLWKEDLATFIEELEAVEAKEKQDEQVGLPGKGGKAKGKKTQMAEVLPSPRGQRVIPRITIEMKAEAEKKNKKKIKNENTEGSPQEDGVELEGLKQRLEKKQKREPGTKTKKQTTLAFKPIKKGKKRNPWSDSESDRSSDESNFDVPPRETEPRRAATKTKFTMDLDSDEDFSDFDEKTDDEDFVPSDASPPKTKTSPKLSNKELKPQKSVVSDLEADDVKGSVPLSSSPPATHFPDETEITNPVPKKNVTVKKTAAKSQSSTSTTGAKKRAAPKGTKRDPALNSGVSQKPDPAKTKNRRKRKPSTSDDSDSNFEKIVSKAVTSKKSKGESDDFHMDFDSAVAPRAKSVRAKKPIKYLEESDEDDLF

In the case of `COc1ccc2c3nc4ccccc4n(CCN(C)C)c-3cc(=O)c2c1`, the pIC50 [1] was 5.55, the pIC50 [2] was 4.72 and the pIC50 [3] was 4.74. For the same molecule, the pIC50 [4] was 4.41.
With `COc1ccc2c(=O)cc3n(CCCN(C)C)c4ccccc4nc-3c2c1` the “Topo I relaxation inhibition (active/not active)” value [5] was “Active”, the “Topo 2 inhibition (active/not active)” value [6] was “Active” and the pIC50 [1] was 6.66. It also gave a pIC50 [2] of 4.52, a pIC50 [3] of 5.15 and a pIC50 [4] of 4.48.
For `COc1ccc2c(c1)nc1c3ccc(OC)cc3c(=O)cc-1n2CCCN(C)C`, the “Topo I relaxation inhibition (active/not active)” value [5] was “inactive”, the pIC50 [1] was 6.19 and the pIC50 [2] was 5.19. It also gave a pIC50 [3] of 4.66 and a pIC50 [4] of 4.46.
In the case of `O=C1C=CC(=O)c2ccccc21`, the inhibition [7] was 56%.
With `CN1CCN(CCn2c3cc(=O)c4ccccc4c-3nc3ccccc32)CC1` the “Topo I relaxation inhibition (active/not active)” value [5] was “Active”, the pIC50 [1] was 6.42 and the pIC50 [2] was 4.54. The pIC50 [3] was 4.67 and the pIC50 [4] was 4.60.
With `O=c1cc2n(CCCN3CCCCC3)c3ncccc3nc-2c2ccccc12` the “Topo I relaxation inhibition (active/not active)” value [5] was “inactive”, the “Topo 2 inhibition (active/not active)” value [6] was “inactive” and the pIC50 [1] was 6.20. It also gave a pIC50 [2] of 4.69, a pIC50 [3] of 4.42 and a pIC50 [4] of 4.70.
Molecule `CCCn1c2cc(=O)c3ccccc3c-2nc2ccccc21` has a pIC50 [1] of 4.49, a pIC50 [2] of under 4.30 and a pIC50 [3] of under 4.40. For the same molecule, the “Topo 2 inhibition (active/not active)” value [8] was “inactive” and the pIC50 [4] was under 4.30.
Molecule `CCN(CC)CCCn1c2cc(=O)c3ccccc3c-2nc2ccccc21` has a pIC50 [1] of 5.82, a pIC50 [2] of 4.35 and a pIC50 [3] of 4.61. The pIC50 [4] was 4.43.
In the case of `CCN(CC)CCCn1c2cc(=O)c3cc(OC)ccc3c-2nc2ccccc21`, the “Topo I relaxation inhibition (active/not active)” value [5] was “inactive”, the pIC50 [1] was 6.64 and the pIC50 [2] was 4.59. For the same molecule, the pIC50 [3] was 4.66 and the pIC50 [4] was 4.64.
In the case of `CN(C)CCn1c2cc(=O)c3ccccc3c-2nc2ccccc21`, the “Topo I relaxation inhibition (active/not active)” value [5] was “Active”, the pIC50 [1] was 6.51 and the pIC50 [2] was 5.00. For the same molecule, the pIC50 [3] was 4.61, the “Topo 2 inhibition (active/not active)” value [8] was “Active” and the pIC50 [4] was 4.65.
`CN(C)CCCn1c2cc(=O)c3ccccc3c-2nc2cc(Cl)ccc21` showed a pIC50 [1] of 5.97, a pIC50 [2] of 4.53 and a pIC50 [3] of 4.69. The pIC50 [4] was 4.42.
In the case of `O=c1cc2n(CCCN3CCCC3)c3ccccc3nc-2c2ccccc12`, the pIC50 [1] was 6.66, the pIC50 [2] was 4.52 and the pIC50 [3] was 4.60. It also gave a pIC50 [4] of 4.45.
In the case of `COc1cc([C@@H]2c3cc4c(cc3[C@@H](O[C@@H]3O[C@@H]5CO[C@@H](C)O[C@H]5[C@H](O)[C@H]3O)[C@H]3COC(=O)[C@H]23)OCO4)cc(OC)c1O` [ETOPOSIDE], the pIC50 [1] was 7.22, the pIC50 [2] was 6.27 and the pIC50 [3] was 5.79. It also gave a pIC50 [4] of 5.05.
In the case of `COc1ccc2nc3c4ccccc4c(=O)cc-3n(CCCN(C)C)c2c1`, the “Topo I relaxation inhibition (active/not active)” value [5] was “Active”, the pIC50 [1] was 6.74 and the pIC50 [2] was 5.26. The pIC50 [3] was 5.26 and the pIC50 [4] was 4.52.
